Experimental data pooled from the literature.
Compare with care: the assays were run in different laboratories.
Medium: Caco-2

CC(C)NCC(O)COc1cccc2ccccc12 (stereo not shown)  Papp B→A (10 µM, 2 h): 20 ×10⁻⁶ cm/s
CCCCCCOC(=O)NC(=N)c1ccc(NCc2nc3cc(C(=O)N(CCC(=O)OCC)c4ccccn4)ccc3n2C)cc1  Papp B→A (5 µM, 2 h): 1.1 ×10⁻⁶ cm/s
N#Cc1ccc(C[C@H](NC(=O)c2cc3cc(F)ccc3[nH]2)C(=O)N2CCc3ccccc32)cc1  Papp B→A (100 µM, 2 h): 386 ×10⁻⁶ cm/s
Cc1cc(C)c(CNC(=O)c2cc(Cl)c3c(c2C)O[C@@](C)([C@H]2CC[C@H](N(C)C)CC2)O3)c(=O)[nH]1  Papp B→A (100 µM): 16.3 ×10⁻⁶ cm/s
COc1ccc(-c2coc3cc(O)cc(O)c3c2=O)cc1  Papp B→A (100 µg/mL, 2 h): 21.2 ×10⁻⁶ cm/s
CCCCCOC(=O)Nc1nc(=O)n([C@@H]2O[C@H](C)[C@@H](O)[C@H]2O)cc1F  Papp B→A (4 h): 14.3 ×10⁻⁶ cm/s
C[C@@H]1O[C@@H](O[C@H]2[C@H](Oc3cc(O)c4c(c3)O[C@H](c3ccc(O)cc3)CC4=O)O[C@H](CO)[C@@H](O)[C@@H]2O)[C@H](O)[C@H](O)[C@H]1O  Papp B→A (100 µg/mL, 2 h): 8.02 ×10⁻⁶ cm/s
N#Cc1ccc(C[C@H](NC(=O)Nc2ccc(F)cc2)C(=O)N2CCc3ccccc32)cc1  Papp B→A (100 µM, 2 h): 218 ×10⁻⁶ cm/s
O=C(CCc1ccc(O)cc1)c1c(O)cc(O)cc1O  Papp B→A (100 µg/mL, 2 h): 12.2 ×10⁻⁶ cm/s
COc1cc(NC(=O)Cn2cc(Cl)c3cc(F)c(-c4cnn(C)c4)cc32)cc(OC)c1OC  Papp B→A: 1.51 ×10⁻⁶ cm/s
Oc1cc(O)c2c(c1)O[C@H](c1ccc(O)c(O)c1)[C@H](O)C2  Papp B→A (100 µg/mL, 2 h): 0.55 ×10⁻⁶ cm/s
N#Cc1ccc(C[C@H](Nc2c(Nc3ccc(Br)cc3)c(=O)c2=O)C(=O)N2CCc3ccccc32)cc1  Papp B→A (100 µM, 2 h): 249 ×10⁻⁶ cm/s
C=CC(=O)NC1CCN(c2ncc3ncnc(Nc4ccc(Oc5ccc6c(c5)ncn6C)c(C)c4)c3n2)CC1  Papp B→A: ~9 ×10⁻⁶ cm/s
